According to ChEMBL document CHEMBL5715959, “Inhibition of histone methyltransferase EZH2 in Schistosoma mansoni in vitro by GSK343 reduces egg laying and decreases the expression of genes implicated in DNA replication and noncoding RNA metabolism” (2018):
Activity calls are given as the source filed them. No cut-off for these calls is given here.

Legend:
Schistosoma mansoni [1] = experiment: Antischistosomal activity against adult male Schistosoma mansoni assessed as morphological alterations in anterior and posterior regions at 20 uM incubated for 48 hrs by scanning electron microscopy analysis; type: functional, organism-based
Procedure, shortened: (§1)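 Adult couples were taken by perfusion into supplemented RPMI, one couple per well, and adapted 2 h at 37°C, 5% CO2. They were exposed to 20 μM GSK343 or 0.1% DMSO for 24 and 48 h. Fixation used modified Karnovsky with osmium post-fix, followed by ethanol dehydration, critical-point drying, gold sputtering and scanning electron microscopy of tegument surfaces.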

Schistosoma mansoni [2] = experiment: Antischistosomal activity against Schistosoma mansoni assessed as change in size at 20 uM incubated for 24 hrs by scanning electron microscopy analysis; type: functional, organism-based
Procedure, shortened: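 Newly transformed schistosomula were held 16 h in M169 with 2% FBS, serotonin, hypoxanthine, hydrocortisone, triiodothyronine and antibiotics at 37°C, 5% CO2, at 2,000 per well. They were then exposed to 20 μM GSK343 or 0.1% DMSO for 24 and 48 h. Fixation was modified Karnovsky (pH 7.4) with 1% osmium post-fix, then ethanol dehydration, critical-point drying, gold coating and SEM. Lengths came from three experiments, each with 20 schistosomula.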

Schistosoma mansoni [3] = experiment: Antischistosomal activity against adult Schistosoma mansoni assessed as dead worms at 50 uM incubated for 48 hrs by inverted microscope analysis; type: functional, organism-based
Procedure, shortened: (§2)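 Paired adult worms were cultured in RPMI/10% FBS with antibiotics at 37°C, 5% CO2, with GSK343 or 0.1% DMSO. They were viewed by inverted microscope at 3, 6, 12, 24 and 48 h. Motility was scored on a 0–3 scale (3 full movement, 1.5 partial or immobile but alive, 0 dead); death meant no movement over more than 2 min. Pairing was recorded. Three experiments, each with 10 pairs; mean ± SD.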

Schistosoma mansoni [4] = experiment: Cytotoxicity against Schistosoma mansoni assessed as decrease in viability at 20 uM incubated for 2 days relative to control; settings: time 2 day
Schistosoma mansoni [5] = experiment: Antischistosomal activity against adult Schistosoma mansoni assessed as increased H3K9ac level at 20 uM incubated for 48 hrs by Western blotting analysis; type: functional, organism-based
Procedure, shortened: (§3)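 Fifty adult worm pairs were treated 48 h with 20 μM GSK343 or vehicle in supplemented RPMI/10% FBS, then lysed in Triton buffer. Nuclear pellets were acid-extracted overnight in 0.25 M HCl at 4°C and histones were TCA-concentrated. 10 μg went on 15% SDS-PAGE and nitrocellulose, probed with anti-H3K27me3, K9ac, K27ac or K4me3, then IRDye secondaries; infrared densitometry was normalized to anti-H3. Three biological replicates; t-test.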

Schistosoma mansoni [6] = experiment: Antischistosomal activity against adult female Schistosoma mansoni assessed as presence of peeling in dorsal region at 20 uM incubated for 24 to 48 hrs by scanning electron microscopy analysis; type: functional, organism-based; settings: time 24-48 hrs; procedure, shortened: as §1
Schistosoma mansoni [7] = experiment: Antischistosomal activity against adult Schistosoma mansoni assessed as dead worms incubated for 24 hrs by inverted microscope analysis; type: functional, organism-based; procedure, shortened: as §2
Schistosoma mansoni [8] = experiment: Antischistosomal activity against female Schistosoma mansoni assessed as down-regulated EED mRNA level at 20 uM incubated for 48 hrs by RT-qPCR analysis; type: functional, organism-based
Procedure, shortened: (§4)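 Schistosomula (supplemented M169) or adult worms (supplemented RPMI) were treated 48 h with 20 μM GSK343 or 0.1% DMSO at 37°C, 5% CO2. qPCR normalizer genes were chosen from RNA-seq data as those with TPM >1 and a treated/control ratio of 0.9–1.1 that were not differentially expressed. Relative expression was calculated by comparative Ct; significance by t-test.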

Schistosoma mansoni [9] = experiment: Antischistosomal activity against adult Schistosoma mansoni assessed as increased H3K27ac level at 20 uM incubated for 48 hrs by Western blotting analysis; type: functional, organism-based; procedure, shortened: as §3
Schistosoma mansoni [10] = experiment: Antischistosomal activity against Schistosoma mansoni assessed as death of schistosomula at 10 to 50 uM incubated for 24 to 72 hrs by propidium iodide staining based fluorescence microscope analysis; type: functional, organism-based; settings: dose 10-50 µM, time 24-72 hrs
Procedure, shortened: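 Schistosomula were cultured in supplemented M169 with 10–50 μM GSK343 or 0.1% DMSO for 24, 48 and 72 h. A fresh well set was used per time point, with 2 μg/mL propidium iodide (dead) plus 0.5 μg/mL fluorescein diacetate (live) added. Parasites were read immediately by light and fluorescence microscopy; percent viable was computed against total parasites. About 3600 schistosomula per condition over four biological replicates; 70% ethanol served as positive control.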

Schistosoma mansoni [11] = experiment: Antischistosomal activity against juvenile Schistosoma mansoni assessed as presence of blisters in dorsal tegument at 20 to 50 uM incubated for 48 hrs by scanning electron microscopy analysis; type: functional, organism-based; settings: dose 20-50 µM
Procedure, shortened: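 Juvenile worms recovered by perfusion, five per well in supplemented RPMI (10% FBS, antibiotics, 37°C, 5% CO2), 2 h adaptation, then exposed 48 h to compound or 0.1% DMSO. Fixed in modified Karnovsky reagent (pH 7.4), washed in cacodylate buffer, post-fixed 1 h in 1% osmium tetroxide, ethanol-dehydrated, critical-point dried, gold-sputtered and imaged by scanning electron microscopy.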

Schistosoma mansoni [12] = experiment: Antischistosomal activity against female Schistosoma mansoni assessed as down-regulated EEFB1 mRNA level at 20 uM incubated for 48 hrs by RT-qPCR analysis; type: functional, organism-based; procedure, shortened: as §4
Schistosoma mansoni [13] = experiment: Antischistosomal activity against Schistosoma mansoni assessed as down-regulated Val7 mRNA level in schistosomula at 20 uM incubated for 48 hrs by RT-qPCR analysis; type: functional, organism-based; procedure, shortened: as §4
Schistosoma mansoni [14] = experiment: Antischistosomal activity against Schistosoma mansoni assessed as increased H3K27ac level in schistosomula at 20 uM incubated for 48 hrs by Western blotting analysis; type: functional, organism-based
Procedure, shortened: (§5)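 About 10,000 schistosomula were treated 48 h with 20 μM GSK343 or vehicle, then sonicated in Triton X-100 lysis buffer with PMSF and protease inhibitors. Supernatant nuclear extract (BCA-quantified, 10 μg) was run on 15% SDS-PAGE and blotted to nitrocellulose. Blots were probed with mark-specific monoclonal antibodies, then IRDye secondaries; infrared imaging was used and signals were normalized to total H3. t-test.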

Schistosoma mansoni [15] = experiment: Cytotoxicity against juvenile Schistosoma mansoni assessed as decrease in viability at 20 to 50 uM incubated for 24 hrs by CellTiter-Glo Luminescent assay relative to control; type: functional; settings: dose 20-50 µM
Procedure, shortened: (§6)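 Perfused juvenile worms cultured in supplemented RPMI (10% FBS, 37°C, 5% CO2), exposed 24 or 48 h to compound or 0.1% DMSO. Total parasite ATP read by luminescence, given as % of vehicle; three replicate experiments of 10 juveniles each, mean ± SD.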

Schistosoma mansoni [16] = experiment: Antischistosomal activity against Schistosoma mansoni assessed as increased H3K9ac level in schistosomula at 20 uM incubated for 48 hrs by Western blotting analysis; type: functional, organism-based; procedure, shortened: as §5
Schistosoma mansoni [17] = experiment: Antischistosomal activity against female Schistosoma mansoni assessed as down-regulated nanos mRNA level at 20 uM incubated for 48 hrs by RT-qPCR analysis; type: functional, organism-based; procedure, shortened: as §4
Schistosoma mansoni [18] = experiment: Cytotoxicity against juvenile Schistosoma mansoni assessed as decrease in viability at 50 uM incubated for 48 hrs by CellTiter-Glo Luminescent assay relative to control; type: functional; procedure, shortened: as §6
Schistosoma mansoni [19] = experiment: Antischistosomal activity against adult male Schistosoma mansoni assessed as presence of deep chasms between the dorsal tubercles at 20 uM incubated for 48 hrs by scanning electron microscopy analysis; type: functional, organism-based; procedure, shortened: as §1
Schistosoma mansoni [20] = experiment: Antischistosomal activity against adult Schistosoma mansoni assessed as altered motility at 50 uM incubated for 12 hrs by inverted microscope analysis; type: functional, organism-based; procedure, shortened: as §2
Schistosoma mansoni [21] = experiment: Antischistosomal activity against adult Schistosoma mansoni assessed as decreased motility at 20 uM incubated for 48 hrs by inverted microscope analysis relative to control; type: functional; parameters: scale not given: the % may be the effect or the level left; procedure, shortened: as §2

For CCCc1cc(C)[nH]c(=O)c1CNC(=O)c1cc(-c2ccnc(N3CCN(C)CC3)c2)cc2c1cnn2C(C)C, the Activity (Schistosoma mansoni [1]) was “inactive”, the Activity (Schistosoma mansoni [2]) was “inactive” and the Activity (Schistosoma mansoni [3]) was “Active”. For the same compound, the Activity (Schistosoma mansoni [4]) was <20%, the Activity (Schistosoma mansoni [5]) was “Active” and the Activity (Schistosoma mansoni [6]) was “Active”. The Activity (Schistosoma mansoni [7]) was “Active”, the Activity (Schistosoma mansoni [8]) was “Active” and the Activity (Schistosoma mansoni [9]) was “Active”. The Activity (Schistosoma mansoni [10]) was “Active”, the Activity (Schistosoma mansoni [11]) was “Active” and the Activity (Schistosoma mansoni [12]) was “Active”. For the same compound, the Activity (Schistosoma mansoni [13]) was “Active”, the Activity (Schistosoma mansoni [14]) was “Active” and the Activity (Schistosoma mansoni [15]) was 20%. For the same compound, the Activity (Schistosoma mansoni [16]) was “Active”, the Activity (Schistosoma mansoni [17]) was “Active” and the Activity (Schistosoma mansoni [18]) was 70%. For the same compound, the Activity (Schistosoma mansoni [19]) was “Active”, the Activity (Schistosoma mansoni [20]) was “Active” and the Activity (Schistosoma mansoni [21]) was ~40%.
